Results from different studies.
Compare with care: the assays were run in different laboratories.

Compound	method	medium	pH	pKa
CCn1c(C(=O)N(C2CC2)C2CC2)cc2c3c(ncn3C)c(Nc3cc(C)n(C)n3)nc21	–	–	–	4
Cc1cc(Cl)cc(S(C)(=O)=O)c1NC(=O)c1cc(Br)nn1-c1ncccc1Cl	potentiometric	–	–	8.95
CS(=O)(=O)N1CCN(Cc2cc3nc(-c4cccc5[nH]ncc45)nc(N4CCOCC4)c3s2)CC1	–	–	–	4.24
CC(C)(C)CCN1CC2C(CNC(=O)c3cc(Cl)cc(Cl)c3)C2C1 (stereo not shown)	–	–	–	8.1
CC(C)CC(=O)N1CCC[C@H](COc2cccc3c2C(N)=NS(=O)(=O)N3)C1	–	–	–	6.31
COc1ccccc1Oc1c(NS(=O)(=O)c2ccc(C(C)(C)C)cc2)nc(-c2ncccn2)nc1OCCO	–	–	–	5.11
COC(=O)c1ccc(/C=N/NS(=O)(=O)c2ccc(OC)c(OC)c2)cc1	–	aqueous buffer	–	6.86
O=C1c2c(O)cc(O)cc2O[C@H](c2cc(O)c(O)c(O)c2)[C@H]1O	absorbance	aqueous buffer	pH 3.1	7.9
COc1cccc(C=CCC(=O)O)c1OC	–	–	–	~4.2
Cc1cnc(N2CC3(CCOCC3)C2)c(C(=O)Nc2ccc(C(=O)N3CCc4cc(C(=O)Nc5c(C)cccc5F)sc4-c4ccccc43)cc2)c1	–	–	–	4.8
C=CC(=O)N(C)CCOc1c(N)ncnc1-c1cc(F)cc(NC(=O)c2ccc(C3CC3)cc2F)c1C	–	–	–	4.1
CC#Cc1cncc(-c2ccc3c(c2)[C@@]2(N=C(C)C(N)=N2)[C@]2(CC[C@H](OC)CC2)C3)c1	–	–	–	6.4
COc1ccc(S(=O)(=O)N/N=C/c2cccc(C(=O)O)c2)cc1OC	–	aqueous buffer	–	6.69
